Laboratory results reported in ChEMBL document CHEMBL1144398, “Structure-based design, parallel synthesis, structure-activity relationship, and molecular modeling studies of thiocarbamates, new potent non-nucleoside HIV-1 reverse transcriptase inhibitor isosteres of phenethylthiazolylthiourea derivatives” (J Med Chem, 2005).

Assays:
MT4 [1] = test: Cytotoxic concentration required to reduce the viability of mock infected MT-4 cells determined by MTT method; assay type: functional; conditions: Homo sapiens
Procedure, shortened: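 Viability of mock-infected MT-4 cells, assayed in parallel with the antiviral test, read by MTT. CC50 is the concentration that lowers viability by 50%. Values are means of three separate experiments, with variation among triplicates under 10%. The highest concentration tested was 100 µM.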

MT4 [2] = test: Effective concentration require to protect MT-4 cells from human immunodeficiency virus type 1 induced cytopathogenicity was determined by MTT method; assay type: functional, cell-based
Procedure, shortened: (§1)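 MT-4 cells infected with HIV-1, with test compounds added. Protection from virus-induced cytopathogenicity was read by MTT. EC50 is the concentration giving 50% protection. Values are means of three separate experiments, with variation among triplicates under 10%. Trovirdine served as the reference.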

MT4 [3] = test: Ratio of CC50 to that of EC50 determined in MT-4 cells; assay type: functional
Procedure, shortened: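 Selectivity index, calculated as CC50/EC50. CC50 came from MTT viability of mock-infected MT-4 cells and EC50 from MTT-read protection of HIV-1-infected MT-4 cells from cytopathogenicity, with both run in parallel. Values are means of three experiments.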

C8166 = test: Effective concentration required to reduce the amount of p24 antigen levels in wild type human immunodeficiency virus type 1 infected C8166 cultures; assay type: functional
Procedure, shortened: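 C8166 cultures infected with wild-type HIV-1. p24 antigen in the cultures was measured after compound treatment, and EC90 is the concentration that reduces p24 by 90%. Trovirdine served as the reference.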

MT4 [4] = test: Effective concentration require to protect MT-4 cells from HIV-1 Y181C mutant induced cytopathogenicity was determined by MTT method; assay type: functional, cell-based, Homo sapiens
Procedure, shortened: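 HIV-1 strains carrying the Y181C RT mutation in MT-4 cells. EC50 is the concentration giving 50% protection from virus-induced cytopathogenicity, read out by MTT. Trovirdine was run as the reference. Values are means of three separate experiments.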

[5] = target: T1, Human immunodeficiency virus type 1 reverse transcriptase (Human immunodeficiency virus 1, UniProt Q72547); test: Inhibitory concentration against HIV-1 virion reverse transcriptase
[6] = target: Human immunodeficiency virus type 1 reverse transcriptase (Human immunodeficiency virus 1, UniProt Q72547, Y181C); test: Inhibitory concentration against HIV-1 mutant reverse transcriptase (Y181C)
[7] = target: Human immunodeficiency virus type 1 reverse transcriptase (Human immunodeficiency virus 1, UniProt Q72547, K103N/Y181C); test: Inhibitory concentration against HIV-1 mutant reverse transcriptase (K103N+Y181C)
[8] = target: T1, Human immunodeficiency virus type 1 reverse transcriptase; test: Inhibitory concentration against HIV-1 wild type reverse transcriptase (IIIB)
[9] = target: T1, Human immunodeficiency virus type 1 reverse transcriptase; test: Inhibitory concentration against HIV-1 mutant reverse transcriptase (K103R)
MT4 [10] = test: Effective concentration require to inhibit human immunodeficiency virus type 1 induced cytopathogenicity in MT-4 cells determined by MTT method; assay type: functional, cell-based; procedure, shortened: as §1

Q: Which results are given for `O=C1c2ccccc2C(=O)N1CCOC(=S)Nc1ccc(Cl)cc1`?
A: CC50 (MT4 [1]): > 100 µM; EC50 (MT4 [2]): 0.04 µM; SI (MT4 [3]): >2500; EC90 (C8166): 0.04 µM; EC50 (MT4 [4]): 2.3 µM

Q: For `O=C1c2ccccc2C(=O)N1CCOC(=S)Nc1ccc(Br)cc1`, which CC50 (MT4 [1]) is on record?
A: The CC50 was over 100 µM.

Q: What about the EC50 (MT4 [2]) of the same compound?
A: The EC50 was 0.03 µM.

Q: What about the SI (MT4 [3]) of the same compound?
A: The SI was over 3333.

Q: And the EC90 (C8166)?
A: Its EC90 is 0.015 µM.

Q: And the EC50 (MT4 [4])?
A: The EC50 was 2.4 µM.

Q: `CC(CO/C(S)=N\c1ccc(Cl)cc1)NC(=O)c1ccccc1C(=O)O` (stereo unspecified) was tested. Which CC50 (MT4 [1]) did it give?
A: The CC50 was over 100 µM.

Q: And the EC50 (MT4 [2])?
A: Its EC50 is 5 µM.

Q: What about the SI (MT4 [3]) of the same compound?
A: Its SI is over 20.

Q: Which results are given for `O=C1c2ccccc2C(=O)N1CCOC(=S)Nc1ccccc1`?
A: CC50 (MT4 [1]): > 100 µM; EC50 (MT4 [2]): 1.2 µM; IC50 [5]: 0.6 µM; SI (MT4 [3]): >83.3

Q: With `CC(CN1C(=O)c2ccccc2C1=O)O/C(S)=N/c1ccc([N+](=O)[O-])cc1` (stereo unspecified) as the compound, how does the CC50 (MT4 [1]) read?
A: Its CC50 is over 100 µM.

Q: What about the EC50 (MT4 [2]) of the same compound?
A: The EC50 was 8.6 µM.

Q: And the SI (MT4 [3])?
A: The SI was over 11.6.

Q: What does the source list for `O=C1c2ccccc2C(=O)N1CCOC(=S)Nc1ccc(I)cc1`?
A: IC50 [6]: > 20 µM; CC50 (MT4 [1]): > 100 µM; IC50 [7]: > 20 µM; EC50 (MT4 [2]): 0.02 µM; IC50 [8]: 0.09 µM; IC50 [9]: 2.3 µM; SI (MT4 [3]): >5000; EC90 (C8166): 0.04 µM

Q: For `O=C1c2ccccc2C(=O)N1CCCOC(=S)Nc1ccc([N+](=O)[O-])cc1`, which CC50 (MT4 [1]) is on record?
A: The CC50 was at least 100 µM.

Q: And the EC50 (MT4 [2])?
A: Its EC50 is 19 µM.

Q: And the SI (MT4 [3])?
A: The SI was “>=5.3”.

Q: With `O=C(O)c1ccccc1C(=O)NCCO/C(S)=N\c1ccc(I)cc1` as the compound, how does the IC50 [6] read?
A: Its IC50 is 4.8 µM.

Q: What about the CC50 (MT4 [1]) of the same compound?
A: Its CC50 is over 100 µM.

Q: And the IC50 [7]?
A: The IC50 was over 20 µM.

Q: What about the EC50 (MT4 [2]) of the same compound?
A: Its EC50 is 0.13 µM.

Q: And the IC50 [8]?
A: Its IC50 is 1.7 µM.

Q: What about the IC50 [9] of the same compound?
A: The IC50 was over 20 µM.

Q: What about the SI (MT4 [3]) of the same compound?
A: Its SI is over 769.

Q: For `O=C1c2ccccc2C(=O)N1CCOC(=S)Nc1ccc(F)cc1`, which CC50 (MT4 [1]) is on record?
A: The CC50 was over 100 µM.

Q: What about the EC50 (MT4 [2]) of the same compound?
A: Its EC50 is 0.1 µM.

Q: And the SI (MT4 [3])?
A: Its SI is over 1000.

Q: What about the EC90 (C8166) of the same compound?
A: The EC90 was 0.1 µM.

Q: What about the EC50 (MT4 [4]) of the same compound?
A: Its EC50 is 38 µM.

Q: Which results are given for `CC(CO/C(S)=N\c1ccc([N+](=O)[O-])cc1)NC(=O)c1ccccc1C(=O)O` (stereo unspecified)?
A: CC50 (MT4 [1]): > 100 µM; EC50 (MT4 [2]): 13 µM; SI (MT4 [3]): >7.7

Q: Which results are given for `Cc1ccc(NC(=S)OCCN2C(=O)c3ccccc3C2=O)cc1`?
A: CC50 (MT4 [1]): > 100 µM; EC50 (MT4 [2]): 0.02 µM; SI (MT4 [3]): >5000; EC50 (MT4 [10]): 1.8 µM; EC90 (C8166): 0.015 µM

Q: `Cc1ccc(/N=C(/S)OC(C)CNC(=O)c2ccccc2C(=O)O)cc1` (stereo unspecified) was tested. Which CC50 (MT4 [1]) did it give?
A: Its CC50 is over 100 µM.

Q: What about the EC50 (MT4 [2]) of the same compound?
A: The EC50 was 41 µM.

Q: And the SI (MT4 [3])?
A: Its SI is over 2.4.

Q: Which CC50 (MT4 [1]) does the source give for `O=C(Nc1ccc([N+](=O)[O-])cc1)OCCN1C(=O)c2ccccc2C1=O` here?
A: Its CC50 is over 100 µM.

Q: And the EC50 (MT4 [2])?
A: Its EC50 is 0.5 µM.

Q: What about the SI (MT4 [3]) of the same compound?
A: The SI was over 200.

Q: What does the source list for `N#Cc1ccc(NC(=S)OCCN2C(=O)c3ccccc3C2=O)cc1`?
A: CC50 (MT4 [1]): > 100 µM; EC50 (MT4 [2]): 0.07 µM; SI (MT4 [3]): >1429; EC90 (C8166): 0.1 µM; EC50 (MT4 [4]): 5.9 µM

Q: `O=C1c2ccccc2C(=O)N1CCOC(=S)Nc1ccc([N+](=O)[O-])cc1` was tested. Which CC50 (MT4 [1]) did it give?
A: Its CC50 is 65 µM.

Q: What about the EC50 (MT4 [2]) of the same compound?
A: Its EC50 is 0.04 µM.

Q: What about the SI (MT4 [3]) of the same compound?
A: The SI was 1625.

Q: And the EC90 (C8166)?
A: The EC90 was 0.03 µM.

Q: And the EC50 (MT4 [4])?
A: The EC50 was 6 µM.

Q: Which IC50 [6] does the source give for `Cl.S=C(NCCc1ccccn1)Nc1ccc(Br)cn1` [TROVIRDINE HYDROCHLORIDE] here?
A: Its IC50 is 15 µM.

Q: What about the CC50 (MT4 [1]) of the same compound?
A: Its CC50 is 60 µM.

Q: What about the IC50 [7] of the same compound?
A: The IC50 was over 20 µM.

Q: What about the EC50 (MT4 [2]) of the same compound?
A: Its EC50 is 0.02 µM.

Q: And the IC50 [8]?
A: The IC50 was 1.03 µM.

Q: And the IC50 [9]?
A: The IC50 was over 20 µM.

Q: What about the SI (MT4 [3]) of the same compound?
A: Its SI is 3000.

Q: And the EC90 (C8166)?
A: Its EC90 is 0.015 µM.

Q: What about the EC50 (MT4 [4]) of the same compound?
A: The EC50 was 1.2 µM.
